Source: PubChem (several laboratories)
The list is not random: actives were taken first. Their share in the collection is about 3%.
ROMK mod: ROMK potassium channel modulators, primary screen, cell-based, thallium flux, MLSMR library. AID 1918, 2009. actives 2% (n = 130,000). ATP-sensitive inward rectifier potassium channel 1 (Homo sapiens), P48048. B-score at 10 µM. Tet-inducible ROMK, thallium flux fluorescence; actives lie on both sides;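 active = signal ratio slope over the read window, or its plate-corrected B-score, at least 3 SD from the plate mean, either direction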;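 note: B-score of the F/F0 ratio slope over 7 to 12 s after thallium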
Target sequence (P48048 whole entry, looked up): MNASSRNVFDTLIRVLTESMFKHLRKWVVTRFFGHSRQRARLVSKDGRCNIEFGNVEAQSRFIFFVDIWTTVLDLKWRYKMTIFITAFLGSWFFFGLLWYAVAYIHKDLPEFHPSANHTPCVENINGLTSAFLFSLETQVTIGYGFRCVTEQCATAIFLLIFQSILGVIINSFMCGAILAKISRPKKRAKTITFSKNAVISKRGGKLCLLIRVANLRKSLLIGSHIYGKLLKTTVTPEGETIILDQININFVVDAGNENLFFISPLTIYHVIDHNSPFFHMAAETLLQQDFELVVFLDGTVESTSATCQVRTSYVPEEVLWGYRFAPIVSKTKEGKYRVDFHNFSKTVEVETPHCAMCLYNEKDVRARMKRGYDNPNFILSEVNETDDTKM
PKD1 kinase inh: inhibitors of human PKD1 kinase, biochemical, fluorescence polarization; Serine/threonine-protein kinase D1 (Homo sapiens), Q15139; PKD1 kinase fluorescence polarization assay; inhibition, % (no concentration beside the values); actives 0.056% (n = 200,000); AID 797, 2007; in the data active = inhibition above about 50%
KCC2 mod: KCC2 cotransporter modulators, thallium flux, primary screen, cell-based, HEK293 KCC2, FluoZin-2 fluorescence, MLSMR | Solute carrier family 12 member 5 (Homo sapiens), Q9H2X9 | KCC2 cells, thallium flux FluoZin-2 fluorescence | B-score of Tl+ flux slope (higher = more flux/activation; lower = inhibition) at 10 µM | actives 2.2% (n = 190,000);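 active = thallium flux slope and its plate-corrected score both differing from the plate sample mean at a set confidence after two filtering rounds, in either direction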;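 note: slope of fluorescence scaled to starting intensity during 10 to 20 s after thallium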
Rad51 HR inh: human RAD51 strand exchange inhibitors, primary screen, biochemical, fluorescence | DNA repair protein RAD51 homolog 1 (Homo sapiens), Q06609 | hRad51 DNA strand exchange, fluorescence dequenching | inhibition, % at 10 µM | actives 0.085% (n = 200,000);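 active = inhibition above 40% at the single screening dose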
Target sequence (Q06609 whole entry, looked up): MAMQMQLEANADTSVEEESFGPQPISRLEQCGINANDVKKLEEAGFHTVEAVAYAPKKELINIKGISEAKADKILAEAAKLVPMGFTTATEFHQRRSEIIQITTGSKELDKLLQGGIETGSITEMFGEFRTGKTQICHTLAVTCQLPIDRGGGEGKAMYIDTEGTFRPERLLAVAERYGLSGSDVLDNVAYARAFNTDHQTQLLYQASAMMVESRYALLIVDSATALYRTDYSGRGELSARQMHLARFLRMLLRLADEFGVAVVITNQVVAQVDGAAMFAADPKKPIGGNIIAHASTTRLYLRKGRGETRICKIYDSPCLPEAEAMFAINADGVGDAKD
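System: hRad51 filaments on single-stranded DNA; reagent: Fluorescein- and BHQ1-tagged 47-mer duplex; compound dosing: one concentration, 10 µM final; timing: filaments 15 min 37 °C, then compound 30 min; measured by: fluorescein emission 520 nm, excitation 485 nm; benchmarks: per-plate controls and blanks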
KCC2 secondary: KCC2 modulators in sodium-free buffer, confirmation, cell-based, HEK293 KCC2, thallium flux, secondary assay; shares compounds with KCC2 mod; FluoZin2 fluorescence; hits give high values; normalised thallium flux (F/F0 slope) at 10 µM; actives 15% (n = 3,700); AID 1713, 2009;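 active = thallium flux slope above the same plate's solvent-only control mean plus 3 SD; inconclusive = the two replicate wells disagree; inactive = no significant difference from solvent-only control wells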
KCC2 bumet counter: thallium flux persisting under bumetanide in KCC2 cells, confirmation, counter-screen for KCC2 modulator project, cell-based, HEK293 KCC2, FluoZin2, secondary assay 3. shares compounds with KCC2 mod. HEK293-KCC2 + bumetanide/ouabain; hits give high values. normalized thallium flux at 10 µM. actives 49% (n = 3,700);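 active = thallium entry rate above the same plate's blocked-transporter control wells by more than 3 SD; inconclusive = the two repeat wells disagree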;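 note: raw slope of fluorescence over initial fluorescence between 10 and 20 s after thallium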
KCC2 sec2: KCC2 modulators without ouabain present, confirmation, cell-based, HEK293 KCC2, thallium flux, FluoZin2, secondary assay 2. shares compounds with KCC2 mod. thallium flux FluoZin2 fluorescence; actives lie on both sides; F/F0 rise rate, 10–20 s post-thallium. normalized thallium flux at 10 µM. actives 23% (n = 3,700);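 active = thallium flux slope more than 3 SD above or below the plate's solvent-only control mean, mostly below; inconclusive = the two repeat wells disagreed; inactive = no significant shift from solvent-only controls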
HEK293 Tl flux: thallium flux modulation in parental HEK cells, confirmation, counter-screen for KCC2 modulator project, cell-based, counterscreen 1; shares compounds with KCC2 mod; HEK293 parental cells, thallium flux FluoZin2, ouabain; baseline-ratio fluorescence slope, 10–20 s after thallium; thallium flux rate (normalised fluorescence) at 10 µM; actives 46% (n = 3,700); AID 1716, 2009;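 active = thallium flux rate significantly above the same plate's solvent-only control wells, beyond their mean plus 3 SD; inconclusive = the two replicate wells gave conflicting results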
KCC2 ouabain: KCC2 inhibitors and activators, ouabain retest, confirmation, HEK-KCC2 cells; shares compounds with KCC2 mod; raw Tl+ flux slope (below DMSO = inhibition, above = activation) at 10 µM; HEK293-KCC2, thallium flux FluoZin2 fluorescence; bidirectional: low = inhibitor, high = activator; actives 48% (n = 3,700); AID 1717, 2009;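 active = thallium flux slope beyond 3 SD from same-plate DMSO control mean in most replicates, usually higher, sometimes lower; inconclusive = repeat tests gave conflicting results; inactive = no significant difference from controls in most replicates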;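 note: slope of initial-normalized fluorescence between seconds 10 and 20 after thallium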
HEK counter2: native HEK Tl+ uptake effects, second counter-screen – HEK cells, counterscreen 2, counter-screen for KCC2 modulator project, confirmation. shares compounds with KCC2 mod. HEK293 parental, thallium flux FluoZin-2 fluorescence slope. thallium flux slope at 10 µM. actives 33% (n = 3,700);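 active = thallium flux slope above the same plate's solvent-control mean plus 3 SD in both duplicate wells; inconclusive = duplicate wells that disagreed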;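 note: run without ouabain in cells lacking the KCC2 cotransporter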
Of the large screens only hits and unclear results are named; the others gave an inactive call (follow-up assays come after a bar, where shown).

ON/C=N/C(=S)Nc1ncc(C(F)(F)F)cc1Cl	KCC2 mod 24.6 | KCC2 secondary inactive | KCC2 bumet counter 0.0519 | KCC2 sec2 0.0582 | HEK293 Tl flux 0.0481 | KCC2 ouabain 0.0523 | HEK counter2 inconclusive
CCCCNS(=O)(=O)c1ccc2nc(-c3cccs3)cc(C(=O)NCC(OC)OC)c2c1	none (no result: Rad51 HR inh)
CCOC(=O)C1=NN(C(=O)c2cccc(Br)c2)C(O)(C(C)(C)C)C1 (stereo not drawn)	KCC2 mod 107 (no result: ROMK mod, PKD1 kinase inh) | KCC2 secondary 0.048 | KCC2 bumet counter 0.13 | KCC2 sec2 0.052 | HEK293 Tl flux inconclusive | KCC2 ouabain 0.099 | HEK counter2 0.039
Cc1onc(-c2ccccc2)c1C(=O)NNC(=S)NC(=O)/C=C/c1ccccc1	KCC2 mod 6.3 (no result: ROMK mod) | KCC2 secondary 0.013 | KCC2 bumet counter 0.037 | KCC2 sec2 inactive | HEK293 Tl flux 0.017 | KCC2 ouabain 0.035 | HEK counter2 0.012
Cn1c(-c2ccccc2)c(C(=O)CCl)c2ccccc21	KCC2 mod -3.9 | KCC2 secondary inactive | KCC2 bumet counter inactive | KCC2 sec2 inactive | HEK293 Tl flux 0.0051 | KCC2 ouabain 0.016 | HEK counter2 0.0091
COc1ccccc1NC(=O)NCC(=O)Nc1ccc(F)c(F)c1	none (no result: KCC2 mod)
Fc1ccc(CSc2nncn2NC/C=C/c2ccccc2)cc1	none (no result: ROMK mod, KCC2 mod) | KCC2 secondary inactive | KCC2 bumet counter inactive | KCC2 sec2 inconclusive | HEK293 Tl flux inactive | KCC2 ouabain inconclusive | HEK counter2 inactive
CCc1c(C)sc(NC(=O)c2cc(C(C)C)on2)c1C#N	KCC2 mod 7.3 | KCC2 secondary inactive | KCC2 bumet counter 0.027 | KCC2 sec2 inactive | HEK293 Tl flux inconclusive | KCC2 ouabain 0.031 | HEK counter2 inconclusive
O=C(Cc1ccccc1)Nc1cccc(C(=O)O)c1O	none (no result: Rad51 HR inh)
COC(=O)c1ccc(NC(=O)c2cc(-c3ccccn3)nc3ccccc23)cc1	none
CC(C)n1c(NCc2nc3ccccc3n2C)nc2ccccc21	none (no result: ROMK mod, KCC2 mod) | KCC2 secondary inactive | KCC2 bumet counter inactive | KCC2 sec2 inactive | HEK293 Tl flux inactive | KCC2 ouabain inactive | HEK counter2 inconclusive
O=C(Nc1ccccc1-c1ccccc1)C(=O)Nc1ccccc1-c1ccccc1	none (no result: ROMK mod, PKD1 kinase inh)
CCOc1ccc(NC(=S)NC(=O)c2c(Cl)c(C)nn2C)c([N+](=O)[O-])c1	KCC2 mod 9.4 | KCC2 secondary inactive | KCC2 bumet counter 0.017 | KCC2 sec2 inactive | HEK293 Tl flux inconclusive | KCC2 ouabain inconclusive | HEK counter2 inactive
COc1ccc(N2CCCCn3c2nc2c3c(=O)n(C)c(=O)n2C)cc1	none (no result: ROMK mod)
CC(C)C(NC(=S)Nc1ccccc1)C(=O)O (stereo not drawn)	none
O=C(NNC(=O)c1cc2cc(OC(F)(F)F)ccc2[nH]1)c1cccc(C(F)(F)F)c1	none (no result: ROMK mod, PKD1 kinase inh, Rad51 HR inh)
Oc1ccc(COCc2ccccc2)c2cccnc12	KCC2 mod 3.3 | KCC2 secondary inactive | KCC2 bumet counter 0.028 | KCC2 sec2 inactive | HEK293 Tl flux 0.013 | KCC2 ouabain inconclusive | HEK counter2 inactive
CCOC(=O)C1CCCN(C(=O)c2cn(CC(C)C)c(=O)c3cc(OC)c(OC)cc23)C1 (stereo not drawn)	none
O=C(CSc1ncnc2sc3c(c12)CCCC3)c1ccco1	KCC2 mod 19 | KCC2 secondary inconclusive | KCC2 bumet counter 0.095 | KCC2 sec2 inactive | HEK293 Tl flux inconclusive | KCC2 ouabain 0.055 | HEK counter2 inconclusive
COc1ccc(CN(C(=O)c2ccc(-c3ccccc3)[nH]2)C(C(=O)NCC2CCCO2)c2ccc(C)o2)cc1 (stereo not drawn)	none (no result: ROMK mod, KCC2 mod, Rad51 HR inh) | KCC2 secondary inactive | KCC2 bumet counter inactive | KCC2 sec2 0.025 | HEK293 Tl flux inactive | KCC2 ouabain inconclusive | HEK counter2 inactive
CC(C)C(=O)NC(=S)N1CCc2ccccc21	KCC2 mod 5.2 (no result: Rad51 HR inh) | KCC2 secondary inactive | KCC2 bumet counter 0.021 | KCC2 sec2 inconclusive | HEK293 Tl flux 0.018 | KCC2 ouabain 0.028 | HEK counter2 0.017
O=[N+]([O-])c1ccccc1/C=N/n1c(C2CCCCC2)n[nH]c1=S	KCC2 mod 11 (no result: ROMK mod) | KCC2 secondary inactive | KCC2 bumet counter 0.033 | KCC2 sec2 inactive | HEK293 Tl flux 0.024 | KCC2 ouabain 0.031 | HEK counter2 0.019
Cc1onc(-c2ccccc2)c1C(=O)NNC(=S)NC(=O)c1ccc(Cl)cc1Cl	KCC2 mod 16 (no result: ROMK mod) | KCC2 secondary inconclusive | KCC2 bumet counter 0.044 | KCC2 sec2 0.055 | HEK293 Tl flux 0.039 | KCC2 ouabain 0.045 | HEK counter2 0.042
CC(C)(C)c1ccc(/C=N/NC(=S)Nc2cccnc2)cc1	KCC2 mod 12 | KCC2 secondary inactive | KCC2 bumet counter 0.032 | KCC2 sec2 inactive | HEK293 Tl flux 0.012 | KCC2 ouabain inconclusive | HEK counter2 0.011
Cc1ccc(Nc2nnc(SC/C(O)=C(\C#N)c3nc4ccccc4[nH]3)s2)c(C)c1	KCC2 mod -4.2 (no result: ROMK mod) | KCC2 secondary inconclusive | KCC2 bumet counter inactive | KCC2 sec2 inconclusive | HEK293 Tl flux inconclusive | KCC2 ouabain 0.014 | HEK counter2 0.012
COC(=O)c1ccc(CSc2nnnn2Cc2ccccc2)cc1	none
O=C(Cc1ccccc1)N/N=C/c1ccc([N+](=O)[O-])s1	none (no result: KCC2 mod) | KCC2 secondary inactive | KCC2 bumet counter inconclusive | KCC2 sec2 inactive | HEK293 Tl flux inconclusive | KCC2 ouabain inactive | HEK counter2 inconclusive
CS(=O)(=O)Nc1cccc(C2=NN(C(=O)c3ccccc3Cl)C(c3ccccc3O)C2)c1 (stereo not drawn)	none
COc1ccc(OCC(=O)NC(=S)N2CCCc3ccccc32)cc1	KCC2 mod 24 (no result: Rad51 HR inh) | KCC2 secondary 0.021 | KCC2 bumet counter 0.037 | KCC2 sec2 inactive | HEK293 Tl flux 0.021 | KCC2 ouabain 0.029 | HEK counter2 0.021
O=C(N/N=C/c1ccc([N+](=O)[O-])s1)C(O)c1ccccc1 (stereo not drawn)	none
